An excerpt weighted towards active compounds, which were near 5.8% of everything screened.
IDH1 mut inh: inhibitors of IDH1 R132H reductase, primary screen, biochemical, plate reader, single point. AID 624101, 2012. diaphorase/resazurin fluorescence, 60 min. 70,000 compounds, 0.18% hits. inhibition, % at 10 µM. Isocitrate dehydrogenase [NADP] cytoplasmic (Homo sapiens), O75874; in the data active = inhibition above about 34%
Target sequence (O75874 whole entry R132H): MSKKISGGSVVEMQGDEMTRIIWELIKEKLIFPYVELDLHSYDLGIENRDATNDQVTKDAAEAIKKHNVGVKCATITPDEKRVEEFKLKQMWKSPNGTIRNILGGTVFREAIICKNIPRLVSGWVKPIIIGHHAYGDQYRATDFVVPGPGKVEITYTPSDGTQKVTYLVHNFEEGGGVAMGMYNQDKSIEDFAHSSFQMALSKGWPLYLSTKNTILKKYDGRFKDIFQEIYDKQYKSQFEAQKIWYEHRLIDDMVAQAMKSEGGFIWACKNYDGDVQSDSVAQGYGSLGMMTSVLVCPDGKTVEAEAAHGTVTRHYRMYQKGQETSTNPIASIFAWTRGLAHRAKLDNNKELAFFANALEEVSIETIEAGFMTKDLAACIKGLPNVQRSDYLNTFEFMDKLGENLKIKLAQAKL
Tcruzi prolif: T. cruzi intracellular proliferation inhibitors, primary screen, cell-based, beta-gal Tulahuen parasites, NIH3T3 host, luminescence. inhibition, % at 8.34 µM. 77,000 compounds, 5.9% hits. T. cruzi beta-gal in NIH3T3, GalScreen luminescence, 90 h;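 active = mean inhibition above about 93%, with at least 55% of replicates each passing it, limit read from the data, passing the limit was not always enough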
GASC1 inh: inhibitors of GASC-1 (KDM4C) histone demethylase, primary screen, biochemical, single concentration HTS; Lysine-specific demethylase 4C (Homo sapiens), Q9H3R0; GST-KDM4C 2-372, H3K9me3 peptide, LANCE TR-FRET; inhibition, % at 12.5 µM; 96,000 compounds, 0.15% hits; AID 720574, 2013;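 active = mean replicate inhibition above about 25%, with at least 55% of replicates also reaching it, limit read from the data, passing the limit was not always enough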
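material = GST-tagged GASC-1 (JMJD2C) catalytic fragment, aa 2-372 | amount = enzyme final amount 10 nM | medium = HEPES buffer, pH 7.5, plus ascorbate | also added = H3K9me3 peptide substrate, Fe(II), 2-oxoglutarate | dosing = single dose | times = 30 min demethylation and 1 h detection at room temperature | detection = LANCE TR-FRET | read-out basis = Fall in 671/618 emission ratio as inhibition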
Pf Dd2 inh: P. falciparum Dd2 growth inhibitors, primary screen, SYBR Green fluorescence, single dose replicates; activity change, % at 10 µM; 94,000 compounds, 2.3% hits; AID 1159554, 2015; 72 h; stronger effect = lower value; in the data active = activity change below about -80%
Of the large screens only hits and unclear results are named; the others gave an inactive call; ! = repeats disagree.

COc1ccc(C#Cc2cnc3c(c2)C(=O)N([C@@H](C)CO)C[C@H](C)[C@@H](CN(C)C(=O)Nc2cccc(OC)c2)O3)cc1	none (no result: IDH1 mut inh)
O=C(C[C@@H]1CC[C@H]2[C@@H](COC[C@H](O)CN2Cc2ccc(Oc3ccccc3)cc2)O1)N1CCOCC1	none (no result: IDH1 mut inh)
O=C(N/N=C/c1ccc(-c2ccccc2)c(F)c1)c1ccccc1O	none (no result: Tcruzi prolif, GASC1 inh, Pf Dd2 inh)
COc1ccc(NC(=O)N(C)C[C@@H]2Oc3c(NC(=O)c4nc5ccccc5s4)cccc3C(=O)N([C@@H](C)CO)C[C@H]2C)cc1	Pf Dd2 inh -87.2
COc1ccccc1-c1ccc(C2[C@@H]3CN(S(=O)(=O)c4ccccc4)C[C@H]2N3)cc1 (some centres undefined)	none (no result: IDH1 mut inh, Tcruzi prolif)
C[C@@H]1CN([C@@H](C)CO)C(=O)c2cc(NC(=O)Nc3ccc(C(F)(F)F)cc3)ccc2O[C@@H]1CN(C)CC1CCCCC1	Pf Dd2 inh -83
C[C@H](CO)N1C[C@H](C)[C@H](CN(C)Cc2ccc(C(=O)Nc3ccccc3N)cc2)Oc2ccc(NC(=O)Cc3ccccc3)cc2C1=O	Pf Dd2 inh -84 (no result: Tcruzi prolif)
CC(C)CC#Cc1ccc2c(c1)O[C@@H](CN(C)C(=O)CC1CC1)[C@@H](C)CN([C@@H](C)CO)S2(=O)=O	none (no result: Tcruzi prolif)
CC(C)C#Cc1ccc2c(c1)O[C@H](CN(C)Cc1ccccc1)[C@@H](C)CN([C@H](C)CO)S2(=O)=O	none
C[C@H]1CN([C@@H](C)CO)C(=O)c2cc(NC(=O)Cc3cn(C)c4ccccc34)ccc2O[C@@H]1CN(C)S(=O)(=O)c1ccccc1	Pf Dd2 inh -84 (no result: IDH1 mut inh, GASC1 inh)
C[C@@H]1CN([C@H](C)CO)C(=O)c2cc(NC(=O)C3CCCCC3)ccc2O[C@@H]1CN(C)Cc1ccc(C(=O)Nc2ccccc2N)cc1	Pf Dd2 inh -83 (no result: IDH1 mut inh)
Cc1cc2ncn(CC(O)COc3ccccc3Cl)c2cc1C (centres undefined)	none (no result: Tcruzi prolif, GASC1 inh, Pf Dd2 inh)
COc1ccc2c3c([nH]c2c1)[C@H](CO)N(Cc1cc(F)ccc1F)CC31CN(C(=O)C2CCC2)C1	Pf Dd2 inh -88 (no result: IDH1 mut inh, Tcruzi prolif)
CS(=O)(=O)N(CC(=O)Nc1cc(C(F)(F)F)ccc1Cl)c1cccc(F)c1	none (no result: Tcruzi prolif, GASC1 inh, Pf Dd2 inh)
CCCN(C)C[C@H]1OCCCC[C@H](C)Oc2ccc(NS(=O)(=O)c3ccc(F)cc3)cc2C(=O)N([C@@H](C)CO)C[C@@H]1C	Pf Dd2 inh -85
COc1ccc([N+](=O)[O-])cc1NC(=O)CN(c1ccc(Cl)c(Cl)c1)S(C)(=O)=O	none (no result: Tcruzi prolif, GASC1 inh, Pf Dd2 inh)
C[C@H](CO)N1C[C@H](C)[C@H](CN(C)S(=O)(=O)c2ccccc2)Oc2ccc(NC(=O)Cc3cn(C)c4ccccc34)cc2C1=O	Pf Dd2 inh -93 (no result: IDH1 mut inh, GASC1 inh)
C[C@H]1CCCCO[C@H](CN(C)Cc2ccc(C(F)(F)F)cc2)[C@@H](C)CN([C@@H](C)CO)C(=O)c2cc(NC(=O)Nc3ccc4c(c3)OCO4)ccc2O1	none (no result: IDH1 mut inh)
CNC[C@H]1[C@@H](c2ccccc2)[C@@H](CO)N1C(=O)Nc1cccc(OC)c1	none (no result: IDH1 mut inh)
O=C(CSc1ncn(-c2ccccc2)n1)Nc1ccc(F)c(Cl)c1	none (no result: Tcruzi prolif, GASC1 inh, Pf Dd2 inh)
C[C@@H]1CCCCO[C@H](CN(C)S(=O)(=O)c2ccccc2)[C@H](C)CN([C@@H](C)CO)C(=O)c2cc(NC(=O)CCCN(C)C)ccc2O1	IDH1 mut inh 89.0
COc1ccccc1NC(=O)c1ccc(OCC(=O)Nc2cc(Cl)cc(Cl)c2)cc1	none (no result: Tcruzi prolif, GASC1 inh, Pf Dd2 inh)
C[C@@H]1CN([C@@H](C)CO)C(=O)c2cc(NC(=O)Nc3ccccc3)ccc2O[C@@H]1CN(C)Cc1ccc(C(=O)Nc2ccccc2N)cc1	Pf Dd2 inh -83 (no result: IDH1 mut inh)
CN(CC(=O)Nc1ccccc1C(=O)N1CCCCC1)S(=O)(=O)c1ccc2ccccc2c1	none (no result: Tcruzi prolif, GASC1 inh, Pf Dd2 inh)
CO[C@H]1CN(C)C(=O)c2cc(NC(=O)Nc3ccc(C(F)(F)F)cc3)ccc2OC[C@H](C)NC[C@H]1C	Pf Dd2 inh -87.9
CCCN(C)C[C@H]1Oc2cc(C#Cc3cccnc3)ccc2S(=O)(=O)N([C@H](C)CO)C[C@@H]1C	Pf Dd2 inh -82.4
COc1ccc2c3c([nH]c2c1)[C@@H](CO)N(Cc1cccc(F)c1)CC31CN(C(C)=O)C1	Pf Dd2 inh -85 (no result: IDH1 mut inh, Tcruzi prolif)
COc1ccc(Cl)cc1NC(=O)CSc1nnc(-c2ccc(Br)cc2)o1	none (no result: Tcruzi prolif, GASC1 inh, Pf Dd2 inh)
CCc1c(C)nc(SCC(=O)Nc2ccc(OC)cc2)[nH]c1=O	none (no result: Tcruzi prolif, GASC1 inh, Pf Dd2 inh)
C[C@@H]1CN([C@H](C)CO)C(=O)c2cc(NC(=O)Nc3ccccc3)ccc2O[C@@H]1CN(C)Cc1ccc(C(=O)Nc2ccccc2N)cc1	Pf Dd2 inh -85.1 (no result: IDH1 mut inh)
C[C@@H]1CN([C@H](C)CO)C(=O)c2cc(NC(=O)Cc3ccccc3)ccc2O[C@@H](C)CCCCO[C@H]1CN(C)C(=O)Nc1cccc2ccccc12	Pf Dd2 inh -87.5
C[C@H](CO)N1C[C@H](C)[C@@H](CN(C)C(=O)c2ccccn2)Oc2ncc(Br)cc2C1=O	GASC1 inh 25.8 (no result: Tcruzi prolif)
C[C@@H]1CN([C@H](C)CO)S(=O)(=O)c2ccc(-c3ccncc3)cc2O[C@@H]1CN(C)Cc1cccnc1	none (no result: IDH1 mut inh, GASC1 inh)
CCCN(C)C[C@H]1OCCCC[C@@H](C)Oc2ccc(NS(=O)(=O)c3ccc(OC)cc3)cc2C(=O)N([C@@H](C)CO)C[C@H]1C	Pf Dd2 inh -88
COc1ccc(S(=O)(=O)N(C)CC(=O)Nc2ccc(Br)cc2F)cc1C	none (no result: Tcruzi prolif, GASC1 inh, Pf Dd2 inh)
CCCC#Cc1ccc2c(c1)O[C@H](CN(C)C(=O)NCCC)[C@@H](C)CN([C@H](C)CO)S2(=O)=O	none
COc1ccc2c3c([nH]c2c1)[C@@H](CO)N(CC1CC1)CC31CN(C(=O)c2ccccc2)C1	Pf Dd2 inh -85 (no result: IDH1 mut inh, Tcruzi prolif)
COc1ccccc1C#Cc1ccc2c(c1)O[C@@H](CN(C)Cc1cccnc1)[C@H](C)CN([C@@H](C)CO)S2(=O)=O	Pf Dd2 inh -83 (no result: IDH1 mut inh, Tcruzi prolif)
CCCC#Cc1ccc2c(c1)O[C@H](CN(C)C(=O)Nc1ccc(OC)cc1)[C@H](C)CN([C@H](C)CO)S2(=O)=O	Pf Dd2 inh -87
COc1ccccc1NC(=O)N1CCCCN2[C@H](CO)[C@H](c3ccc(-c4ccc(C)cc4)cc3)[C@@H]2C1	none (no result: IDH1 mut inh)
COc1ccc(NC(=O)Nc2ccc3c(c2)CC(=O)N([C@@H](C)CO)C[C@H](C)[C@@H](CN(C)Cc2ccc(C(=O)Nc4ccccc4N)cc2)O3)cc1	Pf Dd2 inh -88 (no result: IDH1 mut inh, Tcruzi prolif)
COc1cccc(S(=O)(=O)N(C)C[C@H]2Oc3cc(C4=CCCC4)ccc3S(=O)(=O)N([C@@H](C)CO)C[C@H]2C)c1	none
COC(=O)CCCCCCC(=O)N/N=C/c1ccc(-n2ccnc2)cc1	none (no result: Tcruzi prolif, GASC1 inh, Pf Dd2 inh)
C[C@H](CO)N1C[C@H](C)[C@@H](CN(C)Cc2ccc(C(=O)Nc3ccccc3N)cc2)Oc2ccc(NC(=O)Nc3ccc(C(F)(F)F)cc3)cc2C1=O	Pf Dd2 inh -90.1

Screens deposited in PubChem BioAssay by Broad Institute.
